This note sets out measurements from ChEMBL document CHEMBL5096187, “Efficient Synthesis and Bioevaluation of Novel Dual Tubulin/Histone Deacetylase 3 Inhibitors as Potential Anticancer Agents” (J Med Chem, 2021).

Activity calls are given as the source filed them. The rule behind the calls is not given here.

Broadly, the IC50 is the midpoint of a concentration-inhibition curve. A word on the inhibition: it is how much of the control response was suppressed.

One series addresses T1, Histone deacetylase 8 (Homo sapiens, UniProt Q9BY41).
T1 sequence (Q9BY41 whole entry): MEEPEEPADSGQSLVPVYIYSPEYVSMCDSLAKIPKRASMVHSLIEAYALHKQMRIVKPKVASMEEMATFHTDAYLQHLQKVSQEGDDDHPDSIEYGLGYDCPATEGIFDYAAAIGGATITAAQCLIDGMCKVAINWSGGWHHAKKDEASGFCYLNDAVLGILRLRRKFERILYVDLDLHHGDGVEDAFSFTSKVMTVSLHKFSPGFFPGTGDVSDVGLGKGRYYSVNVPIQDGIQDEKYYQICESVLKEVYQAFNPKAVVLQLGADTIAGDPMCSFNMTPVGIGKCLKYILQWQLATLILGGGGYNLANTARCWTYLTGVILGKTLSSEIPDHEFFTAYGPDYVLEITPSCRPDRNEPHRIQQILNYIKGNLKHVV
The experiment in a line: Inhibition of full length C-terminal his-tagged human recombinant HDAC8 ([…]) expressed in baculovirus in Sf9 insect cells using Ac-Leu-Gly-Lys (Tfa)-AMC as substrate pretreated for 5 mins followed by substrate addition and measured after 30 mins.

Series [1] is described as follows: Cardiotoxicity in C57BL/6 mouse ssessed as effect on heart rate by ECG analysis. The class given is toxicity. In a few lines: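 Mice aged 6–8 weeks dosed by intragastric gavage once daily for 14 days; ECG and heart rate recorded on a PowerLab system.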
Series [2] relates to B16-F10. As to the kind of experiment: Induction of apoptosis in mouse B16-F10 cells assessed as early apoptotic cells at 50 nM incubated for 48 hrs by Annexin V-FITC/PI analysis (reference value: 1.68 %). The class given is functional.
The subject of series [3] is B16-F10. As to the kind of experiment: Induction of apoptosis in mouse B16-F10 cells assessed as viable cells at 25 nM incubated for 48 hrs by Annexin V-FITC/PI analysis (reference value: 98.3 %). To be noted: read-out: Activity. The format is functional.
Series [4] concerns B16-F10. The experiment in a line: Inhibition of cell migration in mouse B16-F10 cells assessed as reduction in wound area ratio measured at 100 nM incubated for 24 hrs by wound healing assay. The arrangement: scale not given: the % may be the effect or the level left. The format is functional. The gist of the method:
(§1)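 Confluent B16-F10 monolayers, seeded overnight, were scratched with a pipette tip and washed to remove debris. Cells were then treated, and phase-contrast images were taken at 0 and 24 h. Migration distance or wound area measured manually against DMSO control; n = 3.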

The subject of series [5] is B16-F10. The experiment in a line: Induction of apoptosis in mouse B16-F10 cells assessed as necrotic cells at 25 nM incubated for 48 hrs by Annexin V-FITC/PI analysis (reference value: 0.012 %). The class given is functional.
A short description of series [6]: Toxicity in C57BL/6 mouse allografted with mouse B16-F10 cells assessed as body weight loss at 10 mg/kg, ip administered for 14 days. As to conditions: in vivo, 336 h.
Series [7] concerns B16-F10. The experiment in a line: Inhibition of cell migration in mouse B16-F10 cells assessed as reduction in wound area ratio measured at 25 nM incubated for 24 hrs by wound healing assay. The class given is functional. Also noted: scale not given: the % may be the effect or the level left. In a few lines:
as §1

The nature of series [8]: Hepatotoxicity in C57BL/6 mouse assessed as effect on ALT level in serum. The class given is toxicity.
The target in another series is Tubulin (Sus scrofa) (UniProt P02554+P02550). As to the kind of experiment: Inhibition of pig brain tubulin polymerization at 10 uM measured after 20 mins by spectrometric method relative to control. In a few lines: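 Pig brain tubulin was purified by three assembly/disassembly cycles and then phosphocellulose chromatography. Compound at 10 μM in PEM buffer with 1 mM GTP and 5% glycerol at 37 °C. Polymerization followed at 340 nm; inhibition taken at 20 min versus vehicle control.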

The test system of series [9] is B16-F10. The experiment in a line: Inhibition of colony formation in mouse B16-F10 cells assessed as reduction in number of colonies at 100 nM incubated for 24 hrs. The class given is functional, cell-based. In a few lines: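 1000 B16-F10 cells seeded and cultured 24 h at 37 °C, then exposed to compound for 24 h. Medium was then replaced and cells grown 10–14 days. Colonies fixed with 4% paraformaldehyde for 30 min, stained with 0.1% crystal violet for 15 min, and counted; n = 3 versus DMSO.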

In series [10] the test system is B16-F10. As to the kind of experiment: Induction of apoptosis in mouse B16-F10 cells assessed as late apoptotic cells at 50 nM incubated for 48 hrs by Annexin V-FITC/PI analysis (reference value: 1.68 %). The class given is functional.
Series [11] deals with B16-F10. As to the kind of experiment: Inhibition of cell migration in mouse B16-F10 cells assessed as reduction in wound area ratio measured at 50 nM incubated for 24 hrs by wound healing assay. The format is functional. The arrangement: scale not given: the % may be the effect or the level left. In a few lines: as §1
The test system of series [12] is B16-F10. As to the kind of experiment: Antimigratory activity against mouse […] cells assessed as reduction in wound closure measured up to 24 hrs by scratch wound healing assay. The class given is functional, cell-based. To be noted: dose 25-100 nM, DDE = dose-dependent effect. In a few lines: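 B16-F10 cells seeded overnight; confluent monolayers scratched with a pipette tip and rinsed twice with medium to clear debris. Cells treated with compound for 24 h against a DMSO control. Phase-contrast images taken at 0 and 24 h. Migration distance into the wound, or scratch length, measured by hand. n = 3.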

Series [13] concerns B16-F10. The experiment in a line: Induction of apoptosis in mouse B16-F10 cells assessed as necrotic cells at 100 nM incubated for 48 hrs by Annexin V-FITC/PI analysis (reference value: 0.012 %). The class given is functional.
For the next series, the target named is Histone deacetylase 1 (Homo sapiens, UniProt Q13547). The experiment in a line: Inhibition of full length recombinant human HDAC1 (1 to 482 residues) expressed in Baculovirus system using Ac-Leu-Gly-Lys (Ac)-AMC as substrate pretreated for 5 mins followed by substrate addition and measured after 30 mins.
Series [14] concerns B16-F10. As to the kind of experiment: Induction of apoptosis in mouse B16-F10 cells assessed as late apoptotic cells at 25 nM incubated for 48 hrs by Annexin V-FITC/PI analysis (reference value: 0.00 %). The class given is functional.
A short description of series [15]: Nephrotoxicity in C57BL/6 mouse assessed as effect on urea level in serum. The class given is toxicity. As to conditions: in vivo.
Series [16] can be described thus: Toxicity in C57BL/6 mouse allografted with mouse B16-F10 cells assessed as morphological abnormalities in kidney at 10 mg/kg, ip administered for 14 days by H and E staining based analysis. The format is organism-based. To be noted: in vivo, 336 h, time 14 day. The gist of the method:
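C57BL/6 mice with subcutaneous B16-F10 allografts, n = 8 per group, given i.p. injections once daily for 14 days. Single agents at 10 mg/kg; combination at 5 + 5 mg/kg. Vehicle: ethanol/polyoxyethylene castor oil/saline 1.25:1.25:7.5. Liver and kidney fixed in 4% paraformaldehyde, paraffin-embedded, H&E stained and examined by microscopy.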

The nature of series [17]: In vivo inhibition of HDAC in tumor of mouse B16-F10 cells xenografted in C57BL/6 mouse assessed as increase in acetylated histone-H3 expression by […] immunohistochemistry method. The arrangement: scale not given: the % may be the effect or the level left. The format is functional. In a few lines: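 Tumors from the 14-day i.p. B16-F10 study were formalin-fixed and paraffin-embedded. Sections were deparaffinized, treated with 3% H2O2, and antigen-retrieved at pH 9 and 80 °C overnight. Blocked with milk, incubated with anti-Ac-H3 at 4 °C overnight, then IgG secondary and hematoxylin counterstain. Ac-H3-positive ratio quantified from images.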

Series [18] relates to B16-F10. The experiment in a line: Induction of apoptosis in mouse B16-F10 cells assessed as viable cells at 100 nM incubated for 48 hrs by Annexin V-FITC/PI analysis (reference value: 98.3 %). The class given is functional. As to conditions: read-out: Activity.
For series [19], the system named is B16-F10. The experiment in a line: Induction of apoptosis in mouse B16-F10 cells assessed as necrotic cells at 50 nM incubated for 48 hrs by Annexin V-FITC/PI analysis (reference value: 0.012 %). The class given is functional.

Sequence of Histone deacetylase 1 (Q13547 whole entry, the tested form may be a part): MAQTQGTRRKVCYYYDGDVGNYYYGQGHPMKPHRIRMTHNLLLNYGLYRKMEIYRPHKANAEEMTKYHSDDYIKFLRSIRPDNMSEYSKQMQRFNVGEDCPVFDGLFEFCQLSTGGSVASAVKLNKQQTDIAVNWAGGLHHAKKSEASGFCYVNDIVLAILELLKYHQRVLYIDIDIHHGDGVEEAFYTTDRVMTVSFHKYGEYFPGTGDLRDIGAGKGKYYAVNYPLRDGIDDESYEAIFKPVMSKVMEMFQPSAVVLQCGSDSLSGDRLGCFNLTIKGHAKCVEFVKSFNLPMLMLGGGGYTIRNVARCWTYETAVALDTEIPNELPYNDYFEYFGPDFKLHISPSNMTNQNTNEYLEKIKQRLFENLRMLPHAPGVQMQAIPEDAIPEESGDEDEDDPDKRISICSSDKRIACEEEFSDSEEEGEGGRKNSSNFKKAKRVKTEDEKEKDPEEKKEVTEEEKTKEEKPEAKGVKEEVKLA
Sequence of Tubulin (Sus scrofa) (P02550 whole entry, looked up): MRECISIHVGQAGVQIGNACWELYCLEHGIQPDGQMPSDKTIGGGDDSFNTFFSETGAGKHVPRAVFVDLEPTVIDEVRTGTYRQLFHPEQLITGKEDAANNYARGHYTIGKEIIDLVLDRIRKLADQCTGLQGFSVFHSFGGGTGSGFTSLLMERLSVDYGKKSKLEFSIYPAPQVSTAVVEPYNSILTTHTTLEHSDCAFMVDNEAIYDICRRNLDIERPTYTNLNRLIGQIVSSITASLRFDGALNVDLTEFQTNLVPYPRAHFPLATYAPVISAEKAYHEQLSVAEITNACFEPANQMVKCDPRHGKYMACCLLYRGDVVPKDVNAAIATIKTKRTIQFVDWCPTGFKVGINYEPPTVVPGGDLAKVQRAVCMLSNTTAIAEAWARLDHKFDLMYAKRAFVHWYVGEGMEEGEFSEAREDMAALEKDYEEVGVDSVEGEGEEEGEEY
Sequence of Tubulin (Sus scrofa) (P02554 whole entry, looked up): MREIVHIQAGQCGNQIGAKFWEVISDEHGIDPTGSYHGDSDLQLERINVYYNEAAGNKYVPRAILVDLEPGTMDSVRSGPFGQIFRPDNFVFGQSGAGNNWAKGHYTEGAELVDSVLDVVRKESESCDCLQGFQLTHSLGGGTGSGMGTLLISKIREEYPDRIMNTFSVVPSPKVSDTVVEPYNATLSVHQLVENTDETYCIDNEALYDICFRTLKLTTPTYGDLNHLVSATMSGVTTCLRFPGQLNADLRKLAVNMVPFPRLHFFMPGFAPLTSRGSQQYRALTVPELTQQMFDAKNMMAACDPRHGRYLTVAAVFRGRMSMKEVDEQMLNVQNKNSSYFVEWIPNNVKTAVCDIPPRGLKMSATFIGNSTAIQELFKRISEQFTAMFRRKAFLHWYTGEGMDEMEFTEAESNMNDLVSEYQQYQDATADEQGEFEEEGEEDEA

Consider `COc1cc(C(=O)c2csc(-c3ccc(NC(=O)CCCC(=O)Nc4ccccc4N)cc3)n2)cc(OC)c1OC`, for which the IC50 on Histone deacetylase 8 amounted to 11.6 µM; at Histone deacetylase 1, 9.04 µM. For the same molecule, the Activity entry in series [1] is listed as “Non-Toxic”; with B16-F10 [2] it was 7.09%; in the series with B16-F10 [4], 7.18%; in the series with B16-F10 [5], 0%; in series [6] it was “Non-Toxic”; in the series with B16-F10 [7] it was 27.32%. Further, the Activity result is “Non-Toxic” in series [8]; 32.3% with B16-F10 [10]; 17.63% in the series on B16-F10 [11]; “Dde” in the series on B16-F10 [12]; 1.29% in the series on B16-F10 [13]; 0% in the series on B16-F10 [14]. Also, the Activity result in series [15] is on record as “Non-Toxic”; in series [16], “Non-Toxic”; in series [17], 36.7%; with B16-F10 [19] it was 1.9%. For the same molecule, in the series on B16-F10 [3], the viability at 0.025 µM stood at 89.1%. Also, the inhibition at Tubulin (Sus scrofa) came out at 70%. Further, in the series on B16-F10 [9], the result was Active. For the same molecule, the viability at 0.1 µM in the series with B16-F10 [18] is 31.6%.
